The source made the active and inactive calls. No cut-off for these calls is given here.
Assays:
Quadruplex DNA [1] = assay: Binding affinity to synthetic BCL2 G4 quadruplex DNA assessed as change in melting temperature at 10 molar equiv to DNA measured after 10 mins by circular dichroism melting analysis; format: nucleic-acid assay
In short: (§1)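 CD melting of folded DNA (G4 10 µM, duplex 15 µM) in 20 mM KCl, 5 mM KH2PO4 (pH 7.0), without and with 10 molar equivalents of ligand. Tm was taken from curve fitting, and ΔTm = Tm(DNA+ligand) − Tm(DNA). Runs were done in triplicate and averaged.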

Quadruplex DNA [2] = assay: Binding affinity to synthetic c-MYC G4 quadruplex DNA assessed as change in melting temperature at 10 molar equiv to DNA measured after 10 mins by circular dichroism melting analysis; format: nucleic-acid assay; in short: as §1
Quadruplex DNA [3] = assay: Binding affinity to synthetic c-KIT1 G4 quadruplex DNA assessed as change in melting temperature at 10 molar equiv to DNA measured after 10 mins by circular dichroism melting analysis; format: nucleic-acid assay; in short: as §1
Quadruplex DNA [4] = assay: Binding affinity to human telomeric 23 G4 quadruplex DNA assessed as change in melting temperature at 10 molar equiv to DNA measured after 10 mins by circular dichroism melting analysis; format: nucleic-acid assay; in short: as §1
[5] = Binding affinity to synthetic 20-mer hairpin duplex DNA assessed as change in melting temperature at 10 molar equiv to DNA measured after 10 mins by circular dichroism melting analysis; in short: as §1
Jurkat [6] = assay: Induction of apoptosis in human Jurkat cells assessed as viable cells at 25 uM measured after 48 hrs by Annexin V-FITC/propidium iodide staining based flow cytometry (reference value: 97%); format: functional; conditions: read-out: Activity
Jurkat [7] = assay: Induction of apoptosis in human Jurkat cells assessed as early apoptotic cells at 25 uM measured after 48 hrs by Annexin V-FITC/propidium iodide staining based flow cytometry (reference value: 0.3%); format: functional
Jurkat [8] = assay: Induction of apoptosis in human Jurkat cells assessed as late apoptotic cells at 25 uM measured after 48 hrs by Annexin V-FITC/propidium iodide staining based flow cytometry (reference value: 1.4%); format: functional
Jurkat [9] = assay: Down regulation of c-MYC mRNA expression in human Jurkat cells at 25 uM measured after 24 hrs by RT-qPCR analysis relative to control; format: functional
In short: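 Jurkat cells were treated 24 h at 25 µM, and total RNA was extracted with TRI Reagent. 0.5 µg RNA was reverse transcribed with MMLV RT and random primers (22 °C 10 min, 42 °C 60 min). SYBR qPCR ran 40 cycles (95/59/72 °C) in duplicate with GAPDH as reference. Relative expression was calculated by the […] method from at least three independent experiments.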

Jurkat [10] = assay: Down regulation of c-MYC expression in human Jurkat cells at 25 uM measured after 24 hrs by Western blot analysis relative to control; format: functional
In short: (§2)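 Jurkat cells treated 24 h at 25 µM were lysed in 50 mM Hepes pH 7.4, 50 mM NaCl, 1% Triton with protease inhibitors. Protein was quantified by Bradford and run on 10% SDS-PAGE to nitrocellulose. Blots were probed with anti-Bcl-2, anti-c-Myc and anti-β-actin and detected by ECL. Densitometry was normalised to β-actin and expressed as % of control; three independent experiments.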

Jurkat [11] = assay: Down regulation of BCL2 expression in human Jurkat cells at 25 uM measured after 24 hrs by Western blot analysis relative to control; format: functional; in short: as §2
Jurkat [12] = assay: Cytotoxicity against human Jurkat cells assessed as reduction in cell viability at 50 uM measured after 48 hrs by combined MTT and trypan blue staining based cell counting assay; format: functional
In short: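 Cells were seeded at 10^4/well (HDF 10^3), grown 24 h, then treated 48 h at 5–100 µM in 0.5% v/v DMSO. Read-outs were MTT (1 h, 37 °C, absorbance 550 nm; Jurkat handled by centrifugation) combined with trypan blue live/dead counting into a survival index versus untreated cells. IC50 came from nonlinear regression, n = 6 per experiment ×3 (n = 18), mean ± SEM.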

Quadruplex DNA [13] = assay: Binding affinity to synthetic BCL2 G4 quadruplex DNA assessed as change in chiral structure at 10 molar equiv to DNA measured after 10 mins by circular dichroism spectroscopic analysis; format: nucleic-acid assay
In short: (§3)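 CD spectra of annealed DNA in 20 mM KCl, 5 mM KH2PO4 (pH 7.0). G4 DNAs were at 10 µM and duplex at 15 µM. Ligand (10 mM DMSO stock) was added at 10 molar equivalents. Spectra were recorded 10 min after addition at 20 °C over 230–360 nm, averaged over three scans and baseline corrected.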

Quadruplex DNA [14] = assay: Binding affinity to synthetic c-MYC G4 quadruplex DNA assessed as change in chiral structure at 10 molar equiv to DNA measured after 10 mins by circular dichroism spectroscopic analysis; format: nucleic-acid assay; in short: as §3
Quadruplex DNA [15] = assay: Binding affinity to synthetic c-KIT1 G4 quadruplex DNA assessed as change in chiral structure at 10 molar equiv to DNA measured after 10 mins by circular dichroism spectroscopic analysis; format: nucleic-acid assay; in short: as §3
Quadruplex DNA [16] = assay: Binding affinity to human telomeric 23 G4 quadruplex DNA assessed as change in chiral structure at 10 molar equiv to DNA measured after 10 mins by circular dichroism spectroscopic analysis; format: nucleic-acid assay; in short: as §3
[17] = Binding affinity to synthetic 20-mer hairpin duplex DNA assessed as change in chiral structure at 10 molar equiv to DNA measured after 10 mins by circular dichroism spectroscopic analysis; in short: as §3

| SMILES | ΔTm (Quadruplex DNA [1]) [°C] | ΔTm (Quadruplex DNA [2]) [°C] | ΔTm (Quadruplex DNA [3]) [°C] | ΔTm (Quadruplex DNA [4]) [°C] | ΔTm [5] [°C] | also measured |
| --- | --- | --- | --- | --- | --- | --- |
| CN(C)CCCn1cnc2c1ncn1c(NC(C)(C)C)c(-c3ccc(N4CCOCC4)cc3)nc21 | 10.1 | 9.5 | 5.1 | 3.8 | 9.7 |  |
| CC(C)(C)Nc1c(-c2ccc(N3CCOCC3)cc2)nc2c3ncn(CCN4CCOCC4)c3ncn12 | 4.9 | 2.1 | 1.9 | 1 | 1.5 | viability at 25 µM (Jurkat [6]): 79%; Activity (Jurkat [7]): 8%; Activity (Jurkat [8]): 9%; Activity (Jurkat [9]): 27%; Activity (Jurkat [10]): Active; Activity (Jurkat [11]): Active; Activity (Jurkat [12]): Active |
| CC(C)(C)Nc1c(-c2ccc(N3CCOCC3)cc2)nc2c3ncn(CCN4CCCC4)c3ncn12 | 9.1 | 8.7 | 2.9 | 2.2 | 6 |  |
| CC(C)(C)Nc1c(-c2ccc(Cl)cc2)nc2[nH]c(=O)c3ncn(CCN4CCOCC4)c3n12 |  |  |  |  |  | Activity (Quadruplex DNA [13]): inactive; Activity (Quadruplex DNA [14]): inactive; Activity (Quadruplex DNA [15]): inactive; Activity (Quadruplex DNA [16]): inactive; Activity [17]: inactive; deltaTm (Quadruplex DNA [1]): inactive; deltaTm (Quadruplex DNA [2]): inactive; deltaTm (Quadruplex DNA [3]): inactive; deltaTm (Quadruplex DNA [4]): inactive; deltaTm [5]: inactive |
| CN(C)CCCn1cnc2c1ncn1c(NC(C)(C)C)c(-c3ccc(N(C)C)cc3)nc21 | 16.9 | > 25 | 11.9 | 7.2 |  |  |
| CC(C)(C)Nc1c(-c2ccccc2F)nc2c3ncn(CCN4CCCC4)c3ncn12 | 5 | 5.8 | 2.1 | 1.1 | 0.3 |  |
| CC(C)(C)Nc1c(-c2ccc(Cl)cc2)nc2c3ncn(CCN4CCCC4)c3ncn12 | 4.5 | 6.4 | 2.3 | 2.3 | 1.9 |  |
| CN(C)c1ccc(-c2nc3c4ncn(CCCN)c4ncn3c2NC(C)(C)C)cc1 | 1.7 | 1.1 | 1.4 | -0.1 | 0.5 |  |
| CC(C)(C)Nc1c(-c2ccccc2OCCN2CCOCC2)nc2c3ncn(CCN4CCOCC4)c3ncn12 | 1.9 | 1.9 | 0.8 | 0.1 | 1.2 |  |

Reference: ChEMBL document CHEMBL4402513, “Bio-Inspired Dual-Selective BCL-2/c-MYC G-Quadruplex Binders: Design, Synthesis, and Anticancer Activity of Drug-like Imidazo[2,1-i]purine Derivatives” (J Med Chem, 2020)
